Experimental findings from ChEMBL document CHEMBL1811910, “Semisynthetic analogues of the marine cembranoid sarcophine as prostate and breast cancer migration inhibitors” (Bioorg Med Chem, 2011) are described below.

The structures appear in SMILES notation. Active and inactive are the calls of the source. No cut-off for these calls is given here.

Assay [1] has as its system MDA-MB-231. In words: Antiproliferative activity against human MDA-MB-231 cells at 5 to 50 uM after 24 hrs by MTT assay. It is filed as functional, cell-based. The procedure, abridged: (§1)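 After 3-4 passages in RPMI 1640 with 10% FBS, cells were seeded at 8 × 10^3 per well and left to attach for 24 h. Medium was then replaced with serum-free RPMI containing compound at 50, 20, 10 or 5 µM. Viability was read by MTT conversion to formazan, and cell number was taken from a standard curve of plated cells, with cells kept in exponential growth.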
For orientation: Formazan colour is commonly taken as a measure of viable cells.

The subject of assay [2] is PC-3. The experiment in a line: Antiproliferative activity against human PC3 cells at 5 to 50 uM after 24 hrs by MTT assay. It is filed as functional, cell-based. A digest of the protocol: as §1
Assay [3] relates to MDA-MB-231. The experiment in a line: Antimigratory activity against human MDA-MB-231 cells at 50 uM after 24 hrs by wound healing assay. The format is functional, cell-based. The procedure, abridged:
(§2)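 Cells grown to >90% confluent monolayer in RPMI 1640 with 10% FBS, glutamine, penicillin/streptomycin at 37 °C, 5% CO2, then scratched with a sterile 200 µL pipette tip. Compounds added in DMSO, in triplicate; PMH 200 µM positive control, DMSO vehicle control. After 24 h serum-starved incubation, cells were fixed and Diff Quick stained. Migrated cells counted in ≥3 random 400× fields, reported as mean ± SEM.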

The test system of assay [4] is MDA-MB-231. In words: Antiproliferative activity against human MDA-MB-231 cells after 24 hrs by MTT assay. It is filed as functional, cell-based. To be noted: MDA-MB-231, 24 h. A digest of the protocol: as §1
The test system of assay [5] is MDA-MB-231. The experiment in a line: Antimigratory activity against human MDA-MB-231 cells after 24 hrs by wound healing assay. The format is functional, cell-based. To be noted: MDA-MB-231, 24 h. The procedure, abridged: as §2
The subject of assay [6] is MDA-MB-231. In words: Antimigratory activity against human MDA-MB-231 cells at 5 to 30 uM after 24 hrs by wound healing assay. It is filed as functional, cell-based. A digest of the protocol:
as §2

Assay [7] concerns MDA-MB-231 (Homo sapiens). In words: Antimigratory activity against human MDA-MB-231 cells at 5 to 30 uM after 24 hrs by wound healing assay.
Assay [8] concerns PC-3. The experiment in a line: Antimigratory activity against human PC3 cells at 200 uM after 24 hrs by wound healing assay. The format is functional, cell-based. The procedure, abridged:
as §2

In assay [9] the test system is MDA-MB-231. In words: Antimigratory activity against human MDA-MB-231 cells at 200 uM after 24 hrs by wound healing assay. The format is functional, cell-based. The procedure, abridged:
as §2

Assay [10] deals with PC-3. In words: Antimigratory activity against human PC3 cells at 50 uM after 24 hrs by wound healing assay. The format is functional, cell-based. A digest of the protocol:
as §2

Assay [11] deals with PC-3. In words: Antimigratory activity against human PC3 cells after 24 hrs by wound healing assay. The format is functional, cell-based. To be noted: PC-3, 24 h. The procedure, abridged:
as §2

As for `C=C1CC/C=C(\C)CCC2=C(C)C(=O)O[C@H]2/C=C(\C)CCC1=O`, the result with MDA-MB-231 [1] and in the assay with PC-3 [2] was inactive.

Turning to `C=C1CC/C=C(\C)CCC2=C(C)C(=O)O[C@H]2/C=C(\C)CC[C@@H]1OC(=O)NCCCCl`, the outcome in the assay on MDA-MB-231 [1] and with PC-3 [2] was inactive.

For the compound `C=C1CC/C=C(\C)CCC2=C(C)C(=O)O[C@H]2/C=C(\C)CC[C@@H]1OC(=O)NCCCCC`, the result with MDA-MB-231 [1] and in the assay on PC-3 [2] was inactive. Besides, the outcome in the assay on MDA-MB-231 [3] was Active.

In the case of `C=C1CC/C=C(\C)CCC2=C(C)C(=O)O[C@H]2/C=C(\C)CC[C@@H]1O`, the result in the assay on MDA-MB-231 [1] and in the assay on PC-3 [2] was inactive. The outcome with MDA-MB-231 [3] was Active.

The IC50 is the concentration needed to halve the response being measured. A low value points to higher potency. For the compound `CCCCO[C@H]1CC/C(C)=C/[C@@H]2OC(=O)C(C)=C2CC/C(C)=C/CC[C@]1(C)O`, the IC50 in the assay on MDA-MB-231 [4] is 20 µM; with MDA-MB-231 [5], 30 µM. The outcome (with PC-3 [2]; in the assay on MDA-MB-231 [6]; in assay [7]) was inactive.

Take `CC1=C2CC/C(C)=C/CC[C@](C)(O)[C@@H](O)CC/C(C)=C/[C@@H]2OC1=O`: the result in the assay on MDA-MB-231 [1] and in the assay with PC-3 [2] was inactive. For the same compound, the outcome with MDA-MB-231 [3] was Active.

On to `CO[C@H]1CC/C(C)=C/[C@@H]2OC(=O)C(C)=C2CC/C(C)=C/CC[C@]1(C)O`, for which the result in the assay with MDA-MB-231 [1] and with PC-3 [2] was inactive.

On to `O=C1NC(=O)/C(=C/c2ccc(O)cc2)N1`, for which the outcome with PC-3 [8] and in the assay on MDA-MB-231 [9] was Active.

Consider `C=CCNC(=O)N(CC=C)C(=O)N(CC=C)C(=O)O[C@H]1CC/C(C)=C/[C@@H]2OC(=O)C(C)=C2CC/C(C)=C/CCC1=C`, for which the result in the assay with PC-3 [10] and in the assay on MDA-MB-231 [3] was Active. The result in the assay with MDA-MB-231 [1] and with PC-3 [2] was inactive. This compound also had an IC50 with PC-3 [11] of 24.3 µM.

For the compound `C=C1CC/C=C(\C)CCC2=C(C)C(=O)O[C@H]2/C=C(\C)CC[C@@H]1OC(=O)NCCCC`, the result (with PC-3 [10]; in the assay with MDA-MB-231 [6]; in assay [7]) was Active. Also, the IC50 in the assay with MDA-MB-231 [4] was 7 µM; in the assay with MDA-MB-231 [5] it was 4.83 µM. In the assay with PC-3 [2], the outcome was inactive.

For `CC1=C2CC/C(C)=C/CC[C@]3(C)O[C@H]3CC/C(C)=C/[C@@H]2OC1=O`, the outcome in the assay with MDA-MB-231 [1] and in the assay on PC-3 [2] was inactive.

As to `C=C1CC/C=C(\C)CCC2=C(C)C(=O)O[C@H]2/C=C(\C)CC[C@@H]1OC(=O)NC1CCCCC1`, the result (in the assay with PC-3 [10]; in the assay on MDA-MB-231 [6]; in assay [7]) was Active. The 50% inhibitory concentration (IC50) is 45 µM with MDA-MB-231 [4], 17.2 µM with MDA-MB-231 [5] and 15.5 µM in the assay on PC-3 [11]. In the assay on PC-3 [2], the result was inactive.

Turning to `C=C1CC/C=C(\C)CCC2=C(C)C(=O)O[C@H]2/C=C(\C)CC[C@@H]1OC(=O)Nc1ccccc1`, the outcome with PC-3 [10] and in the assay with MDA-MB-231 [3] was Active. The result in the assay with MDA-MB-231 [1] and in the assay with PC-3 [2] was inactive. Besides, the IC50 in the assay with PC-3 [11] was 16.3 µM.

`CCCO[C@H]1CC/C(C)=C/[C@@H]2OC(=O)C(C)=C2CC/C(C)=C/CC[C@]1(C)O`: the result in the assay on PC-3 [10] and with MDA-MB-231 [3] was Active. Moreover, the result in the assay on MDA-MB-231 [1] and in the assay on PC-3 [2] was inactive.

For the compound `CC1=C2CC/C(C)=C/CC[C@]3(C)O[C@H]3CC/C(C)=C/[C@@H]2OC1`, the result with MDA-MB-231 [1] and with PC-3 [2] was inactive. The outcome with MDA-MB-231 [3] was Active.

On to `CC1=C2CC/C(C)=C/CC[C@]3(C)O[C@H]3CC/C(C)=C\[C@H]2OC1`, for which the result with PC-3 [10] was Active. In addition, the result in the assay with MDA-MB-231 [1] and in the assay on PC-3 [2] was inactive.
